Active and inactive are the calls of the source. The rule behind the calls is not given here.
What was measured:
[1] = target: T1, Proteasome subunit beta type-8 (Homo sapiens) (UniProt P28062); assay: Inhibition of human 20S immunoproteasome beta-5 at 50 uM using Suc-LLVY-AMC as substrate incubated for 15 mins measured for 45 mins by fluorescence assay relative to control
T1 sequence (whole entry): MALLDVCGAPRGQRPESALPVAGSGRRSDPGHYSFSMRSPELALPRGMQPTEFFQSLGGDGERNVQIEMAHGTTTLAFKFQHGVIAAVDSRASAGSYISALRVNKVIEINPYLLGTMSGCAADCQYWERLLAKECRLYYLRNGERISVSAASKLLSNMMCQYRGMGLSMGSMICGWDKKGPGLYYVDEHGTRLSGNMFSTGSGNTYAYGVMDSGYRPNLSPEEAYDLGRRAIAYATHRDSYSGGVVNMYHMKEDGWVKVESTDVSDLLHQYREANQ
Procedure, shortened: (§1)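 Human 20S cCP or iCP (0.3 nM) was exposed to compound (0.001-50 μM) for 15 min in pH 8 buffer of 20 mM Tris-HCl, 10% glycerol, 0.01% SDS, 2% DMSO. Suc-LLVY-AMC at 20 μM followed. Fluorescence (ex 360/em 460 nm) was read 45 min at 37 °C versus untreated enzyme.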

[2] = target: T2, Proteasome subunit beta type-9 (Homo sapiens) (UniProt P28065); assay: Inhibition of human 20S immunoproteasome beta-1 at 50 uM using Ac-PAL-AMC as substrate incubated for 15 mins measured for 45 mins by fluorescence assay relative to control
T2 sequence (whole entry): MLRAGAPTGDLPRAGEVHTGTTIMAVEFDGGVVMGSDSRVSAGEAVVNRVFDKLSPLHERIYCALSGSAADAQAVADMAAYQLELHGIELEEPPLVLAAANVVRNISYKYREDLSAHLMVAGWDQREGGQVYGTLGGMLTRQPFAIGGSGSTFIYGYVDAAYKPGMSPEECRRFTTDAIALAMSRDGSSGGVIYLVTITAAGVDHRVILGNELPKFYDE
Procedure, shortened: (§2)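 Human 20S immunoproteasome (0.3 nM) was given 15 min with compound (0.001-50 μM) in pH 8 buffer of 20 mM Tris-HCl, 10% glycerol, 0.01% SDS, 2% DMSO. Ac-PAL-AMC at 50 μM was the substrate. Fluorescence (ex 360/em 460 nm) was followed 45 min at 37 °C relative to control.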

[3] = target: T3, Proteasome Macropain subunit MB1 (Homo sapiens, UniProt P28074); assay: Inhibition of human 20S constitutive proteasome beta-5 using Suc-LLVY-AMC as substrate incubated for 15 mins measured for 45 mins by fluorescence assay; procedure, shortened: as §1
T3 sequence (P28074 whole entry): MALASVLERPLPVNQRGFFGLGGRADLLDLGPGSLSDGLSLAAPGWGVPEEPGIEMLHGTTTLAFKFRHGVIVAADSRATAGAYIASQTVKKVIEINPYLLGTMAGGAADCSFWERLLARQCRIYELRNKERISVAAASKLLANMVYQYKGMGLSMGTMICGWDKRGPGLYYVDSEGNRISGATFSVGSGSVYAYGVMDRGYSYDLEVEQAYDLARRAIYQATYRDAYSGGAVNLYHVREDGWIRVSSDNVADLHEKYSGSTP

[4] = target: T4, Proteasome subunit beta type-10 (Homo sapiens) (UniProt P40306); assay: Inhibition of human 20S immunoproteasome beta-2 at 50 uM using BocLRR-AMC as substrate incubated for 15 mins measured for 45 mins by fluorescence assay relative to control
T4 sequence (whole entry): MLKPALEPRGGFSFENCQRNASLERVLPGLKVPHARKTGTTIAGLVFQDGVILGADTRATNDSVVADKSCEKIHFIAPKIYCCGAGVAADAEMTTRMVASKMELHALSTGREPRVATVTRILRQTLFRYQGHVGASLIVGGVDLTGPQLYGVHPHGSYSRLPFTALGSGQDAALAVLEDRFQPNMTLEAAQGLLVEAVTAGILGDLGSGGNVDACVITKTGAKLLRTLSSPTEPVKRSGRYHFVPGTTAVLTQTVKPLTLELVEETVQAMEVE

[5] = target: T5, Proteasome subunit beta type-8 (Homo sapiens, UniProt P28062); assay: Inhibition of human 20S immunoproteasome beta-5 using Suc-LLVY-AMC as substrate incubated for 15 mins measured for 45 mins by fluorescence assay; procedure, shortened: as §1
T5 sequence (P28062 whole entry): T1 sequence (whole entry)

[6] = target: T6, Proteasome Macropain subunit MB1 (Homo sapiens) (UniProt P28074); assay: Inhibition of human 20S constitutive proteasome beta-5 at 50 uM using Suc-LLVY-AMC as substrate incubated for 15 mins measured for 45 mins by fluorescence assay relative to control; procedure, shortened: as §1
T6 sequence (whole entry): T3 sequence (P28074 whole entry)

[7] = target: T7, Proteasome component C5 (Homo sapiens) (UniProt P20618); assay: Inhibition of human 20S constitutive proteasome beta-1 at 50 uM using Z-LLE-betaNA as substrate incubated for 15 mins measured for 45 mins by fluorescence assay relative to control
T7 sequence (whole entry): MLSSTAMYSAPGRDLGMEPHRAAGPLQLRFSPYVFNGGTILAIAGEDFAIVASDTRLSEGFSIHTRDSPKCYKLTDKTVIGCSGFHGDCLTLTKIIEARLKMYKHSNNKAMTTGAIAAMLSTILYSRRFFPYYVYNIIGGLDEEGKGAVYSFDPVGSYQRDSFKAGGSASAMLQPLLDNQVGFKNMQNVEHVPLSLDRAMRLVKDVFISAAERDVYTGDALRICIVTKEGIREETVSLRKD
Procedure, shortened: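 Human 20S constitutive proteasome, 0.3 nM, was preincubated 15 min with compound (0.001-50 μM) in pH 8 Tris-HCl 20 mM, 10% glycerol, 0.01% SDS, 2% DMSO. Z-LLE-βNA at 50 μM was added. βNA fluorescence (ex 340/em 404 nm) was monitored 45 min at 37 °C against an untreated control.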

[8] = target: Proteasome Macropain subunit (Homo sapiens) (UniProt P49721); assay: Inhibition of human 20S constitutive proteasome beta-2 at 50 uM using BocLRR-AMC as substrate incubated for 15 mins measured for 45 mins by fluorescence assay relative to control
Chain of Proteasome Macropain subunit (Homo sapiens) (P49721 whole entry): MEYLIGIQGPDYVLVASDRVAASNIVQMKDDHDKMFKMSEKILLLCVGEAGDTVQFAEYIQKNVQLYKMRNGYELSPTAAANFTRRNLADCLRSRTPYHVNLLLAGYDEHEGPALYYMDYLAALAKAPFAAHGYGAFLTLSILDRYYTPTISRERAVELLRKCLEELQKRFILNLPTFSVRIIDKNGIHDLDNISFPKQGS
Procedure, shortened: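 Purified human 20S proteasome (cCP or iCP), 0.3 nM, preincubated 15 min with compound (0.001-50 μM) in pH 8 buffer of 20 mM Tris-HCl, 10% glycerol, 0.005% Triton X-100, 2% DMSO. Then Boc-LRR-AMC at 50 μM was added. AMC fluorescence (ex 360/em 460 nm) was followed 45 min at 37 °C. Activity is relative to an untreated control.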

[9] = target: T8, Proteasome subunit beta type-9 (Homo sapiens, UniProt P28065); assay: Inhibition of human 20S immunoproteasome beta-1 using Ac-PAL-AMC as substrate incubated for 15 mins measured for 45 mins by fluorescence assay; procedure, shortened: as §2
T8 sequence (P28065 whole entry): T2 sequence (whole entry)

[10] = target: T9, Proteasome subunit beta type-10 (Homo sapiens, UniProt P40306); assay: Inhibition of human 20S immunoproteasome beta-2 using BocLRR-AMC as substrate incubated for 15 mins measured for 45 mins by fluorescence assay
T9 sequence (P40306 whole entry): T4 sequence (whole entry)

SMILES	inhibition [1]	inhibition [2]	IC50 [3]	inhibition [4]	IC50 [5]	inhibition [6]	inhibition [7]	inhibition [8]	IC50 [9]	IC50 [10]
C[C@H](NC(=O)Cc1cccc(Oc2ccccc2)c1)C(=O)N[C@@H](C[C@]1(O)C(=O)Nc2ccccc21)C(=O)NCc1ccccc1	> 85%	> 85%	0.35 µM	> 85%	0.26 µM	> 85%	> 85%	> 85%	14 µM	14.3 µM
C[C@H](NC(=O)OCc1ccccc1)C(=O)N[C@@H](C[C@]1(O)C(=O)Nc2ccccc21)C(=O)NCc1ccccc1	> 85%	> 85%	5.1 µM	inactive	3.96 µM	> 85%	inactive	inactive	45 µM	–
CC(C)(C)OC(=O)N[C@@H](Cc1ccc(OCc2ccccc2)cc1)C(=O)NCC(=O)N[C@@H](C[C@]1(O)C(=O)Nc2ccccc21)C(=O)NCc1ccccc1	> 85%	> 85%	6.2 µM	> 85%	7.8 µM	> 85%	> 85%	> 85%	12.6 µM	8.9 µM
NC(=O)C[C@H](NC(=O)OCc1ccccc1)C(=O)N[C@@H](C[C@]1(O)C(=O)Nc2ccccc21)C(=O)NCc1ccccc1	> 85%	inactive	0.36 µM	inactive	0.42 µM	> 85%	inactive	inactive	–	–
C[C@H](NC(=O)[C@H](Cc1ccc(OCc2ccccc2)cc1)NC(=O)OC(C)(C)C)C(=O)N[C@@H](C[C@@]1(O)C(=O)N(C)c2ccccc21)C(=O)NCc1ccccc1	> 85%	> 85%	6.8 µM	18%	6.1 µM	> 85%	> 85%	56%	8.9 µM	–
C[C@H](O)[C@@H](NC(=O)OCc1ccccc1)C(=O)N[C@@H](C[C@]1(O)C(=O)Nc2ccccc21)C(=O)NCc1ccccc1	> 85%	> 85%	0.88 µM	inactive	0.572 µM	> 85%	20%	inactive	24.6 µM	–
C[C@H](NC(=O)[C@H](Cc1ccc(OCc2ccccc2)cc1)NC(=O)OC(C)(C)C)C(=O)N[C@@H](C[C@]1(O)C(=O)Nc2ccccc21)C(=O)NC(c1ccccc1)c1ccccc1	> 85%	> 85%	1.74 µM	inactive	2.7 µM	> 85%	> 85%	30%	4 µM	–

The remaining lines, values ahead:

inhibition [1]	inhibition [2]	IC50 [3]	inhibition [4]	IC50 [5]	inhibition [6]	inhibition [7]	inhibition [8]	IC50 [9]	IC50 [10]	SMILES
> 85%	> 85%	6 µM	26%	6.5 µM	> 85%	> 85%	45%	7.31 µM	–	C[C@H](NC(=O)[C@H](Cc1ccc(OCc2ccccc2)cc1)NC(=O)OC(C)(C)C)C(=O)N[C@@H](C[C@]1(O)C(=O)Nc2ccccc21)C(=O)NCCc1ccccc1
> 85%	> 85%	4.3 µM	> 85%	5.2 µM	> 85%	> 85%	> 85%	4.8 µM	16 µM	C[C@H](NC(=O)[C@H](Cc1ccc(OCc2ccccc2)cc1)NC(=O)OC(C)(C)C)C(=O)N[C@@H](C[C@]1(O)C(=O)Nc2ccccc21)C(=O)NCC1CCCCC1
14%	17%	–	> 85%	–	18%	19%	> 85%	–	22 µM	C[C@H](NC(=O)[C@H](Cc1ccc(OCc2ccccc2)cc1)NC(=O)OC(C)(C)C)C(=O)N[C@@H](C[C@]1(O)C(=O)Nc2ccccc21)C(=O)NCCC(=O)O
> 85%	> 85%	1.4 µM	> 85%	1.9 µM	> 85%	> 85%	> 85%	2.77 µM	2.7 µM	C[C@H](NC(=O)[C@H](Cc1ccc(OCc2ccccc2)cc1)NC(=O)OC(C)(C)C)C(=O)N[C@@H](C[C@]1(O)C(=O)Nc2ccccc21)C(=O)NCc1cccc2ccccc12
> 85%	> 85%	5.1 µM	27%	3.93 µM	> 85%	> 85%	19%	10.3 µM	–	C[C@H](NC(=O)[C@H](Cc1ccc(OCc2ccccc2)cc1)NC(=O)OC(C)(C)C)C(=O)N[C@@H](C[C@]1(O)C(=O)N(C)c2ccccc21)C(=O)NCc1ccccc1
> 85%	> 85%	2.8 µM	19%	2.7 µM	> 85%	> 85%	36%	3.5 µM	–	C[C@H](NC(=O)[C@H](Cc1ccc(OCc2ccccc2)cc1)NC(=O)OC(C)(C)C)C(=O)N[C@@H](C[C@]1(O)C(=O)Nc2ccccc21)C(=O)NCCC1CCCCC1
31%	17%	64 µM	> 85%	–	> 85%	15%	14%	–	106 µM	COC(=O)CCNC(=O)[C@H](C[C@]1(O)C(=O)Nc2ccccc21)NC(=O)[C@H](C)NC(=O)[C@H](Cc1ccc(OCc2ccccc2)cc1)NC(=O)OC(C)(C)C
